The results in this text go back to ChEMBL document CHEMBL3580587, “Design of Pyridopyrazine-1,6-dione γ-Secretase Modulators that Align Potency, MDR Efflux Ratio, and Metabolic Stability” (ACS Med Chem Lett, 2015).

For one data set, the target named is Gamma-secretase. Kind of data set: Modulation of human gamma secretase overexpressed in CHO cells co-expressing wild type human APP assessed as inhibition of amyloid beta-42 production after 24 hrs by ELISA. Format: cell-based.
Conditions: not given
The procedure, abridged: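 Whole-cell assay in CHO cells expressing wild-type APP; Aβ42 IC50 reported as geometric mean of at least two experiments.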
As for `Cc1cn(-c2ccc3n(c2=O)CCN(CCOc2ccc(F)cc2[C@H](C)C(F)(F)F)C3=O)cn1`, the IC50 worked out at 85 nM.

As to `Cc1cn(-c2ccc3n(c2=O)CCN(CCOc2ccccc2C(C)(C)C)C3=O)cn1`, the IC50 was 128 nM.

Regarding `Cc1cn(-c2ccc3n(c2=O)CCN(CCOc2ccccc2-c2cc(C(F)(F)F)no2)C3=O)cn1`, the IC50 was found to be 17 nM.

Take `Cc1cn(-c2ccc3n(c2=O)CCN(CCOc2ccc(F)cc2C2CC(F)(F)C2)C3=O)cn1`: the IC50 amounted to 59 nM.

As to `Cc1cn(-c2ccc3n(c2=O)CCN(CCOc2ccccc2-c2cc(C)ns2)C3=O)cn1`, the IC50 turned out to be 104 nM.

As for `Cc1cn(-c2ccc3n(c2=O)CCN(CCOc2ccc(F)cc2[C@@H](C)C(F)(F)F)C3=O)cn1`, the half-inhibitory concentration (IC50) was 20 nM.

As to `Cc1cn(-c2ccc3n(c2=O)CCN(CCOc2ccc(F)c4nc(C(F)(F)F)sc24)C3=O)cn1`, the IC50 amounted to 25 nM.

On to `Cc1cn(-c2ccc3n(c2=O)CCN(CCOc2ccccc2-c2cc(C(F)F)no2)C3=O)cn1`, for which the IC50 stood at 72 nM.

For the compound `Cc1cn(-c2ccc3n(c2=O)CCN([C@@H](C)COc2ccc(F)cc2[C@@H](C)C(F)(F)F)C3=O)cn1`, the IC50 was found to be 6 nM.

Take `Cc1cn(-c2ccc3n(c2=O)CCN(CCOc2ccccc2-c2csc(C)n2)C3=O)cn1`: the IC50 amounted to 302 nM.

For `Cc1cn(-c2ccc3n(c2=O)CCN(CCOc2ccccc2C2CCC2)C3=O)cn1`, the IC50 was 73 nM.

Consider `Cc1cn(-c2ccc3n(c2=O)CCN(CCOc2ccc(F)cc2C(C)(C)C(F)(F)F)C3=O)cn1`, for which the IC50 came to 30 nM.

For the compound `Cc1cn(-c2ccc3n(c2=O)CCN(CCOc2ccccc2-c2csc(C(F)(F)F)n2)C3=O)cn1`, the half-inhibitory concentration (IC50) came to 18 nM.

The test system of a further data set is MDR1 (human). Kind of data set: Efflux ratio of apparent permeability from basolateral to apical over apical to basolateral side in MDCK cells expressing human MDR1 at 2 uM after 5 hrs by transwell assay. Conditions: dog. Format: ADME, cell-based, Canis lupus familiaris. In a few lines: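 MDR1/MDCK assay using MDCK cells transfected with the human P-glycoprotein gene; efflux ratio reported.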
`Cc1cn(-c2ccc3n(c2=O)CCN(CCOc2ccccc2C(C)(C)C)C3=O)cn1`: the efflux ratio at 5 h, 2 µM amounted to 1.7.

System in the next data set: not listed separately
Kind of data set: Apparent intrinsic clearance in human liver microsomes. The settings on record: read-out: CLH(app). Format: ADME.
Regarding `Cc1cn(-c2ccc3n(c2=O)CCN(CCOc2cccc4ccc(F)cc24)C3=O)cn1`, the CLint scaled was found to be 8.1 mL/min/kg.

Regarding `Cc1cn(-c2ccc3n(c2=O)CCN(CCOc2ccccc2C(C)(C)C)C3=O)cn1`, the CLint scaled is 95.7 mL/min/kg.
